# This is a sample that favours compounds with a hit; in the whole collection about 2.1% have one here.
# Statin myotox sup = suppression of simvastatin myotoxicity; rescue of ATP level, % at 7.49 µM; hit rate 0.78% among 330,000; C2C12 myotubes + simvastatin, ATP luminescence, 48 h; scaled: DMSO 0, geranylgeraniol control 100;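 active = mean ATP rescue above about 67%, or every replicate alone reaching that limit, limit read from the data, passing the limit was not always enough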;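 note: myotubes were challenged with 10 µM simvastatin during compound exposure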
# ASAP1 inh = inhibitors of human ASAP1 ArfGAP activity | Q9ULH1 | ASAP1-stimulated ARF1 GTP hydrolysis, GDP FP detection | inhibition, % at 16.5 µM | hit rate 0.19% among 360,000 | AID 624377; in the data active = inhibition above about 25%;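 note: 0% = vehicle with enzyme and substrate and 100% = no enzyme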
# A3A deaminase = blocks human APOBEC3A ssDNA deamination | inhibition, % at 20 µM | AID 493011 | recombinant A3A, FAM/TAMRA ssDNA deamination fluorescence | hit rate 0.41% among 330,000;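 active = at least 40% inhibition at 20 µM here, with at most 30% in a related deaminase screen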;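 note: plate controls were A3A with DMSO for no effect and wells lacking A3A enzyme for full effect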
# Target sequence (P31941 whole entry, looked up): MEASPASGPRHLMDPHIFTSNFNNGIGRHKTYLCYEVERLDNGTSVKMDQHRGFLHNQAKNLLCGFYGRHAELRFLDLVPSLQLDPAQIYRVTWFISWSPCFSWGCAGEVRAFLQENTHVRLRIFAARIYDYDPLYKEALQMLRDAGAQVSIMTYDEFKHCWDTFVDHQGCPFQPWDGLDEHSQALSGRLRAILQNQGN
# SUMO Mot1 rescue = inhibitors of SUMOylation pathway: yeast Mot1-301 growth rescue; S. cerevisiae Mot1-301 growth rescue, ATP luminescence, 38.5C; percent above DMSO median, 100 means doubled; growth rescue, % at 18.8 µM; hit rate 1% among 320,000; AID 2716;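 active = every valid replicate shows activation above 250% relative to neutral control wells; inactive = the rest, any valid replicate at or below 250%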;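 note: OY570 slx delta 5 strain wells were the positive control but not used for scaling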
# APOBEC3G inh = blocks human APOBEC3G single-stranded DNA deamination | hit rate 0.28% among 330,000 | inhibition, % at 20 µM | Q9HC16 | AID 493012 | recombinant A3G, ssDNA deamination FAM/TAMRA fluorescence;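 active = inhibition of at least 40% at 20 µM, with no more than 30% in the related APOBEC3A deaminase screen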;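 note: plate controls were DMSO wells with A3G for no effect and wells lacking A3G enzyme for full effect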
# Target sequence (Q9HC16 whole entry, looked up): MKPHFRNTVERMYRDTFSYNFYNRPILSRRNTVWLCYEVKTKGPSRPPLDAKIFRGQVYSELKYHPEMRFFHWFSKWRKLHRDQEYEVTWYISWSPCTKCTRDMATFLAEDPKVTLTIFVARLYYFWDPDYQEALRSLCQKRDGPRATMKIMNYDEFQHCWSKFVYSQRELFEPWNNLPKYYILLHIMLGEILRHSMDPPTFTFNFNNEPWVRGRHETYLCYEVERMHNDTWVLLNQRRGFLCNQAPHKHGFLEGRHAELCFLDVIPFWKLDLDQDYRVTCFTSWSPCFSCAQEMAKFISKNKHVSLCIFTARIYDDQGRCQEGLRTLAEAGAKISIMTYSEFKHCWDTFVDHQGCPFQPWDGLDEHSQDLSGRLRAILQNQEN
# ARFGAP1 inh = inhibitors of rat ARFGAP1 | Q62848 | Arfgap1-stimulated ARF1 GTP hydrolysis, GDP FP detection | inhibition, % at 16.5 µM | hit rate 0.26% among 360,000 | AID 651572;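 active = inhibition above a per-plate limit, mean inhibition of low control wells plus 3 SD, cut at about 25% in these data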;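 note: 0% = DMSO wells with enzyme and 100% = wells lacking Arfgap1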
#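 Replicates: Single well per compound | Assay system: Truncated rat Arfgap1 GAP domain | Control set: No-Arfgap1 wells (100%) versus DMSO full-reaction wells (0%) | Times: Enzyme reaction 120 min at 25 °C after 20 min preincubation | Reagent: Human ARF1(Δ1-17)-GTP substrate | Measured by: Tracer-displacement fluorescence polarization with EDTA stop, 620/688 nm | Measure: Percent inhibition of Arfgap1-stimulated GTP hydrolysis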
# APOBEC3A confirm = confirmation of human APOBEC3A DNA deaminase inhibitors; recombinant A3A, ssDNA deaminase UDG fluorescence assay; hit rate 63% among 1,400; inhibition, % at 20 µM; AID 493151; shares compounds with A3A deaminase;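 active = inhibition reaching a set limit, 80% of the first screen's cutoff, at 20 µM in any replicate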;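 note: plate controls were DMSO wells with A3A for no effect and wells lacking A3A enzyme for full effect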
# UDG A3A counter = UDG inhibition in APOBEC3A counter-screen. shares compounds with A3A deaminase. UDG counterscreen, FAM/TAMRA uracil oligo fluorescence. inhibition, % at 20 µM. 1,000 tested, under 10 active. AID 504714; call rule not given here
# * marks the source's active call; other numbers are inactive results; . = no result given; ! = not active in a repeat.
SMILES,Statin myotox sup,ASAP1 inh,A3A deaminase,SUMO Mot1 rescue,APOBEC3G inh,ARFGAP1 inh,APOBEC3A confirm,UDG A3A counter
O=C(CCCCn1c(=O)c2ccccc2n(CC(=O)NC2CCCC2)c1=O)NCc1ccco1,2,6,0,130,-4,-4,.,.
Fc1ccccc1Sc1ccccc1CNC1=NCCN1,-25,4,63*,205,-4,0,91*,-1
CC(C)(C)OC(=O)N1CCC(Cc2cc(-c3ccc(Cl)cc3)no2)(C(=O)O)CC1,-5,-9,-7,10,-14,-11,.,.
CCN1C(=O)/C(=C2\C=Cc3cc(C)ccc3N2CC)OC1=S,2,-11,2,.,-1,-4,.,.
c1ccc2[nH]c(-c3ccnc4ccccc34)nc2c1,8,1,98*!,-14,-1,9,10,.
CCN1C(=NCCOC)N[C@@H](CCc2ccccc2)[C@H](C(=O)OC)[C@H]1C,18,-5,46*,284,4,3,66*,-3
CCc1ccc(OCC(=O)N/N=C\c2ccco2)c([N+](=O)[O-])c1,.,2,43*,7,14,-12,43*,3
Oc1[nH]c2ccccc2c1N=Nc1nc(Nc2ccccc2)nc(N2CCOCC2)n1,-77,-3,44*,-5,12,0,17,.
NC(=S)Nn1c(-c2ccccc2)nc2ccccc2c1=O,4,-15,42*,-2,-3,12,2,-3
CNC(=O)C[C@H]1CC[C@@H]2[C@H](COc3ccc(NC(=O)Nc4ccc(Cl)cc4)cc3C(=O)N2C)O1,24,.,.,.,.,.,.,.
Cc1cccc(-c2nc3ccccc3c(=O)n2NC(=O)c2ccc([N+](=O)[O-])c(C)c2)c1,3,-10,49*,9,-12,2,-8,0
Cc1n[nH]c(C)c1S(=O)(=O)N1CCC(C(=O)N2CCn3c2nc2ccccc23)CC1,6,11,98*,-8,-4,-3,-6,-4
O=C(Nc1ccccc1)N1CCCCN2[C@H](C1)[C@@H](c1ccc(Br)cc1)[C@@H]2CO,8,.,.,.,.,.,.,.
C[C@H](CO)N1C[C@H](C)[C@H](CN(C)Cc2ccccn2)Oc2ncc(C3=CCCC3)cc2C1=O,7,.,.,.,.,.,.,.
C[n+]1cn(CC(O)COCc2ccccc2)c2ccccc21 (centres undefined),-18,2,56*,1,13,-6,77*,4
C[C@@H]1CN([C@@H](C)CO)C(=O)c2cc(NS(=O)(=O)c3ccc(Cl)cc3)ccc2O[C@H]1CN(C)Cc1ccc2c(c1)OCO2,17,.,.,.,.,.,.,.
COc1ccc(S(=O)(=O)N(CCc2ccccc2)CC(=O)NC(C)C)cc1,6,10,50*,46,11,6,48*,2
Cc1ccc(-c2n[nH]c(=S)n2/N=C/c2cccs2)cc1,0,-7,-9,-14,17,-14,.,.
COc1ccc(-n2cc(-c3ccc(Br)cc3)[nH]c2=S)cc1,7,1,-2,-9,-2,-5,.,.
COc1ccc2nc(Nc3nc4cc5c(cc4s3)OCO5)sc2c1,.,2,46*,-3,1,10,39*,1
CO[C@@H]1CN(C)C(=O)c2ccc(NS(C)(=O)=O)cc2OC[C@@H](C)N(C(=O)C2CCOCC2)C[C@H]1C,-7,.,.,.,.,.,.,.
C=CCn1c(C)c(/C=C/c2cc[n+](C)cc2)c2ccccc21,-112,20,42*,8,-5,1,59*,-14
CC(C)Nc1nc(NC(C)C)nc(N(C)n2cnnc2)n1,98*,9,41*,-2,5,11,1,.
Cc1ccc(NC(=O)C2CCN(S(C)(=O)=O)CC2)cc1C,3,-3,-2,-10,-6,6,.,.
Cc1ccc(Nc2nc(-c3ccc(S(=O)(=O)N4CCCC4)cc3)cs2)cc1C,.,.,87*,6,-3,.,-7,0
SMILES,Statin myotox sup,ASAP1 inh,A3A deaminase,SUMO Mot1 rescue,APOBEC3G inh,ARFGAP1 inh,APOBEC3A confirm,UDG A3A counter
COc1ccc(C(CC(=O)N2CCOCC2)c2c(OC)cc(OC)c3c(-c4ccccc4)cc(=O)oc23)cc1 (centres undefined),-3,1,60*,-18,11,4,48*,-2
O=C(NC(=S)Nc1ccc(Br)cc1)C1CCCCC1,-40,-11,0,1,-1,0,.,.
C[C@@H]1CCCCO[C@H](CN(C)C(=O)c2ccccc2)[C@@H](C)CN([C@@H](C)CO)C(=O)c2cc(NC(=O)NC3CCCCC3)ccc2O1,-44,.,.,.,.,.,.,.
CN(Cc1ccccc1)C1=CC(=[N+]2CCCC2)CC(C)(C)C1,-107,-1,57*,2,19,5,70*,-2
COc1ccc(C(=O)Nc2ccccc2C(=O)NCCN2CCOCC2)cc1,8,11,-3,10,-5,11,.,.
C[C@H](NC(=O)c1ccccc1Cl)C(=O)NCc1cccs1,.,1,59*,-19,5,9,5,.
COc1ccc(CC(=O)N/N=C/c2ccc(-c3cccc(C(=O)O)c3)o2)cc1OC,7,-10,42*,-6,6,-3,25,.
CCn1c(C)[n+](CC)c2ccc(C(=O)N(C)c3ccccc3)cc21,.,-11,71*,-13,19,0,80*,-2
COc1ccccc1N1C(=N)S/C(=C\c2ccc(-c3ccccc3C(=O)O)o2)C1=O,6,1,44*,-9,28,0,32*,-2
COc1ccc(NC(=O)CN2C(=O)S/C(=C/c3cccn3-c3ccc(C(=O)O)cc3)C2=O)cc1,9,0,63*,0,25,0,57*,.
CC(C)(C)OC(=O)N1CC(O)CC1C(=O)OCC(=O)c1ccc(Cl)cc1 (centres undefined),2,3,42*,-15,5,-1,2,.
COc1ccc2c(c1)[N+](C)(C)C(C)(C)C=C2C,.,5,56*,7,10,-4,82*,4
CCn1c(CNc2ccc(F)cc2)nnc1SCC(=O)Nc1ccccc1OC,54,-6,4,2,0,14,.,.
CC1CCN(C(=O)c2ncn(C)c2C(=O)N2CCC(C)CC2)CC1,1,-13,55*,-3,20,-4,69*,-2
C[C@@H]1CN([C@H](C)CO)C(=O)Cc2cc(NC(=O)Nc3ccc4c(c3)OCO4)ccc2O[C@H]1CN(C)C(=O)Nc1cccc2ccccc12,-1,.,.,.,.,.,.,.
CCCCC(=O)N1CCN(c2nc3ccc(F)cc3s2)CC1,-13,6,1,-1,0,-6,.,.

# Screens as filed in PubChem BioAssay.
